# Shown are actives, neighbours in structure and some others; about 2.4% of the full set was active somewhere.
# HNF4A DNA FP = change in binding of human HNF4 alpha to DNA | P41235 | HNF4a-FITC DNA binding, fluorescence polarization, 1 h | activity change, % at 10 µM | 0.3% of 360,000 active; in the data active = activity change above about 30%, passing the limit was not always enough
# TbMetRS inhib = Trypanosoma brucei MetRS inhibition. purified T. brucei MetRS, ATP depletion, Kinase-Glo luminescence. 0.4% of 360,000 active. AID 624268. inhibition, % at 11.9 µM;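 active = inhibition above a per-plate cutoff of the control wells' mean inhibition plus 3 SD, cut at about 5.5% in these data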;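 also: 0% = DMSO wells median and 100% = median of wells with control inhibitor compound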
#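 assay system = parasite MetRS enzyme | timing = 15 min preincubation, 2 h reaction, all 25 °C | evaluation = percent inhibition relative to median high and low control wells | medium = HEPES buffer containing pyrophosphatase, BSA, spermine, DTT | compound = single dose, 11.9 µM final nominal, 0.9% final DMSO | detection = Kinase-Glo luminescence, ATP depletion format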
# Rpn11 block = Rpn11 (human) deubiquitinase inhibition; human 26S proteasome, Ub4-pepOG fluorescence polarization; 20S core pre-blocked with epoxomicin; inhibition, % at 20 µM; 0.59% of 360,000 active;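 active = inhibition at 20 µM, scaled to each plate's controls, above about 33%, limit read from the data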
# CSN inh = CSN deneddylation inhibition. inhibition, % at 12.5 µM. AID 651999. Purified CSN, SCF-Nedd8-OG deneddylation, fluorescence polarization. Q92905. 0.38% of 360,000 active;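 active = pattern-corrected inhibition above about 35%, with an unprinted fluorescence ratio check between 0.5 and 1.5, limit read from the data, passing the limit was not always enough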;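 also: 0% = enzyme with substrate and 100% = substrate without enzyme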
#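 Schedule: reaction 90 min, room temperature / Assay system: HEK293T-derived human Csn5 enzyme / Input: Csn5 at 0.24 nM final / Measure: inhibition of Csn5 cleavage, % / Control set: substrate-only high control, full reaction low control / Technique: fluorescence polarization of the substrate / Buffer or medium: Tris/NaCl/DTT buffer, pH 7.5 / Reagent: SCFSkp2-Nedd8OG substrate at 10 nM final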
# Neddylation inh = blocks human cullin neddylation | P61081+Q13564 | TR-FRET cullin neddylation, biochemical | inhibition, % at 25 µM | 0.58% of 360,000 active | AID 651699; in the data active = inhibition above about 36%
# PREPL inhibitor = inhibitors of human prolyl oligopeptidase-like enzyme PREPL; Q4J6C6; recombinant PREPL, fluorescence polarization activity-based probe; inhibition, % at 5.96 µM; 0.68% of 320,000 active; AID 2751; in the data active = inhibition above about 43%;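 also: 0% = enzyme with DMSO and 100% = wells lacking enzyme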
# Target sequence (Q4J6C6 whole entry, looked up): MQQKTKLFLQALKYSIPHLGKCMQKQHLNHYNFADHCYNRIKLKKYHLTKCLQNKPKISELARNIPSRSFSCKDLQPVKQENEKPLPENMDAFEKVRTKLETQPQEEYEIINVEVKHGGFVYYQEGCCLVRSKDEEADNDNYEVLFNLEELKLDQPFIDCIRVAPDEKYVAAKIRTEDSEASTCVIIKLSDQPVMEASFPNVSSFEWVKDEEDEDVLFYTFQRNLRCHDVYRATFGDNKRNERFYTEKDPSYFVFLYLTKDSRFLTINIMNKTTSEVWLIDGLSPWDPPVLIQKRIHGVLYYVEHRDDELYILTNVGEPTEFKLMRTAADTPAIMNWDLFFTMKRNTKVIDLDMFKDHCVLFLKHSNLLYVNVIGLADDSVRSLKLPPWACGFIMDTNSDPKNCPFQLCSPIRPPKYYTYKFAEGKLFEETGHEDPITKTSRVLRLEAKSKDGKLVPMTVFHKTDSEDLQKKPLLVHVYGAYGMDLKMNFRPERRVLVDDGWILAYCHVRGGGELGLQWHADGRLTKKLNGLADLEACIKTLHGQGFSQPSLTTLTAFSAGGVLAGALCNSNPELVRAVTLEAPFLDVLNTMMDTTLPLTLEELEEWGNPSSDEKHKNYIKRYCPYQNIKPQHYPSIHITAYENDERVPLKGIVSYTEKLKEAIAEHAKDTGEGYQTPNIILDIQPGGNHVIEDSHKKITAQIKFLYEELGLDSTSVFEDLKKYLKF
# Starred values were filed as active, the others as inactive; nt = not tested or not shown; + = active, no number.
SMILES,HNF4A DNA FP,TbMetRS inhib,Rpn11 block,CSN inh,Neddylation inh,PREPL inhibitor
O=C(COC(=O)c1n[nH]c(=O)c2ccccc12)Nc1ccccc1,2.4,0.2,1.5,-2.9,-12.8,nt
O=C(N/C(=C\c1ccccc1)C(=O)N1CCCCC1)c1ccc(Br)o1,4.2,0.0,4.1,1.9,-3.9,-1.3
CN(C)c1ccc(N/C=C/C(=O)c2ccc(F)cc2)cc1,43.5*,0.4,45.6*,12.9,-14.3,23.7
Cc1ccc(NC(=O)c2ccc3c(=O)n4c(nc3c2)CCC4)cc1S(=O)(=O)N(C)C,-3.9,-0.1,0.5,-1.2,21.5,nt
CC(C)=CCC/C(C)=C/CNC(=O)C[C@H]1C[C@H](C(=O)N(C(C)C)C(C)C)[C@@]2(C)c3[nH]c4cc(CCC(=O)N(C)C)ccc4c3CCN2C1=O,3.5,0.3,10.0,-8.6,0.6,nt
O=C1Nc2ccccc2/C1=N\N=C\c1ccc(O)c(O)c1,-4.0,1.0,4.5,14.2,-4.4,2.0
O=C(Nc1cccc(-c2nc3cccnc3s2)c1)C1c2ccccc2Oc2ccccc21,47.3*,-0.4,34.5,76.2*,-3.9,nt
COc1ccc(S(=O)(=O)Nc2ccccc2C(=O)NCc2cccnc2)cc1C,1.2,-0.2,-3.1,-1.0,40.4*,-0.7
O=c1cc(CN(Cc2ccccc2)Cc2ccccc2)c2ccccc2o1,-7.6,-0.9,8.1,6.0,3.3,nt
COc1ccc(OC)c(C2c3[nH]c4ccccc4c3C[C@H]3C(=O)N(C4CC4)CC(=O)N23)c1 (some centres undefined),2.7,-0.3,-4.8,-2.0,-1.4,5.2
COc1ccccc1/C=C/C1=NC(=C\C=C/c2ccccc2)/C(=O)O1,-5.8,-0.5,30.2,13.6,1.1,-6.2
COC(=O)c1cc(OC)c(OC)cc1NC(=S)N1CCN(c2ccccc2)CC1,-4.7,0.0,0.4,-4.2,-15.7,47.4*
CSc1ccccc1NC(=O)C1(C)CCN1C(=O)Cc1ccccc1Cl (centres undefined),-1.2,0.1,0.2,2.6,9.1,nt
Nc1cc(Cl)nc(N/N=C/c2c(O)ccc3ccccc23)n1,1.7,-1.1,9.4,-1.8,12.5,43.2*
COc1ccc([C@@H]2C[C@H]3[C@@H](CN2S(=O)(=O)c2ccccc2)C(=O)C[C@@H](c2ccc(OC)cc2)N3S(=O)(=O)c2ccccc2)cc1,-0.1,-0.3,14.7,-3.7,-23.2,nt
Cc1ccc(NC(=O)CCC(=O)N/N=C/c2cccs2)cc1C,-3.4,0.8,1.8,-16.1,-28.9,1.8
C=CCn1c(SCc2ccc3c(c2)OCO3)nc2scc(-c3ccco3)c2c1=O,-23.5,-0.6,20.6,57.5*,6.7,-1.1
CCOC(=O)c1cnc2c(C(=O)OCC)cnn2c1N,5.1,4.8,3.6,-1.2,27.5,-5.7
COC(=O)C1=CN(c2cccc(OCc3ccccc3)c2)C(N)=C(C#N)C1c1cccc(OC)c1OC (centres undefined),6.6,-0.4,nt,4.0,-19.2,nt
CCCc1cc(=O)n2c(nc3ccccc32)[nH]1,-2.7,2.4,-5.0,5.8,49.4*,9.4
O=C(NCCN1CCC(n2c(=O)[nH]c3ccccc32)CC1)c1cccc2c1-c1ccccc1C2=O,0.9,-0.7,nt,48.9*,-47.4,nt
Cc1cc(C)n2nc(C(=O)NCc3ccco3)cc2n1,-1.1,0.7,0.7,3.3,51.0*,-9.5
Cc1cc(C(=O)N/N=C/c2ccc(-c3ccc([N+](=O)[O-])cc3Cl)o2)n[nH]1,4.1,0.8,-11.5,46.2*,-13.8,-3.2
Fc1cccc(CO/N=C/c2c(-c3ccccc3)nc3ccc(Cl)cn23)c1,0.3,-1.3,-3.3,1.7,8.3,8.6
CNC(=O)c1c(NC(=O)c2ccc(S(=O)(=O)N3CCCC3)cc2)sc2c1CCN(C(C)C)C2,nt,nt,nt,nt,nt,44.3*
SMILES,HNF4A DNA FP,TbMetRS inhib,Rpn11 block,CSN inh,Neddylation inh,PREPL inhibitor
COC(=O)c1cc(S(=O)(=O)NCC2CCN(CCc3cccs3)CC2)cn1C,0.7,-0.9,-6.7,3.6,-0.4,4.5
CC1(C(=O)Nc2ccc(Cl)cc2)Cc2c(-c3cccc(C(F)(F)F)c3)ccnc2O1 (centres undefined),-1.6,-0.4,4.7,2.9,-2.1,nt
c1ccc(C2=NN(c3ccccc3)CC2)cc1,-0.5,-1.1,-0.8,6.5,nt,7.7
Cc1ccc(O)c(NS(=O)(=O)c2cccc3nsnc23)c1,78.8*,-0.6,-11.4,-3.5,-41.5,-3.7
Nc1ccc2c(c1)Cc1cc([N+](=O)[O-])ccc1-2,37.2*,-0.2,35.0,17.6,-32.4,21.1
CCOc1ccccc1NC(=O)CN1c2cccc3cccc(c23)S1(=O)=O,1.3,-0.4,10.8,-3.5,44.3*,0.7
c1ccc2c(Nc3nc(N4CCOCC4)c4ccccc4n3)cccc2c1,-2.9,-0.1,-10.7,-12.4,nt,53.3*
Cc1ccc(NC(=O)C(C)SCc2nc3sc(C)c(C)c3c(=O)[nH]2)nc1 (centres undefined),6.1,0.3,18.5,6.5,28.8,24.3
COC(=O)C1CCCCN1C(=O)c1cc(COc2cccc3cnccc23)on1 (centres undefined),3.1,-0.5,-11.0,1.0,47.0*,12.4
O=C(COC(=O)c1ccc(S(=O)(=O)NCc2ccco2)cc1)Nc1ccc(Cl)cn1,-4.9,-0.1,17.1,47.6*,8.6,0.7
C[C@@H](c1ccccc1)N1C[C@H](COCc2ccccc2)Oc2cc(N3CC[C@H](O)C3)ccc2S1(=O)=O,2.0,-0.5,nt,-10.0,21.7,nt
CN(C)Cc1cc(O)c(CN(C)C)cc1O,-2.3,1.1,-31.4,-5.8,39.1*,5.8
COc1cccc2[nH]c3c(N4CCCCC4)ncnc3c12,0.3,0.7,-4.0,-5.9,44.7*,7.8
CCN1CCc2c(sc(NC(=S)NC(=O)c3ccccc3)c2C#N)C1,9.2,-2.8,19.1,47.7*,3.7,28.3
O=C(Nc1sc2c(c1C(=O)NCCO)CCCC2)c1ccco1,-1.3,-0.5,-1.7,-2.9,40.0*,-6.2
O=C(Nc1ccc2oc(-c3ccccc3F)nc2c1)c1ncn[nH]1,-0.1,-1.9,-0.7,-3.0,nt,-7.0
N#Cc1ccc(-c2ccc3c(c2)OCO3)nc1SCC(=O)OCc1ccccc1,9.7,0.3,24.2,-2.6,-125.6,30.6
COc1ccc(OC)c(-c2cc(C(=O)N/N=C/c3ccc(F)cc3)c3ccccc3n2)c1,4.3,0.5,3.0,-2.9,38.9*,25.3
Cc1c(CC(=O)NCC(=O)NCC(=O)N[C@@H](Cc2ccccc2)C(=O)O)c(=O)oc2c(C)c(O)ccc12,1.6,-1.0,-8.5,-8.6,nt,nt
CC1CCN(S(=O)(=O)c2ccc3c(c2)C(Cl)(Cl)C(=O)N3)CC1,-0.1,-0.1,0.5,26.6,12.7,nt
